For assay [1], the target named is T1, hCBS (human cystathionine β-synthase) (Homo sapiens, UniProt P35520).
T1 sequence (P35520 1-551): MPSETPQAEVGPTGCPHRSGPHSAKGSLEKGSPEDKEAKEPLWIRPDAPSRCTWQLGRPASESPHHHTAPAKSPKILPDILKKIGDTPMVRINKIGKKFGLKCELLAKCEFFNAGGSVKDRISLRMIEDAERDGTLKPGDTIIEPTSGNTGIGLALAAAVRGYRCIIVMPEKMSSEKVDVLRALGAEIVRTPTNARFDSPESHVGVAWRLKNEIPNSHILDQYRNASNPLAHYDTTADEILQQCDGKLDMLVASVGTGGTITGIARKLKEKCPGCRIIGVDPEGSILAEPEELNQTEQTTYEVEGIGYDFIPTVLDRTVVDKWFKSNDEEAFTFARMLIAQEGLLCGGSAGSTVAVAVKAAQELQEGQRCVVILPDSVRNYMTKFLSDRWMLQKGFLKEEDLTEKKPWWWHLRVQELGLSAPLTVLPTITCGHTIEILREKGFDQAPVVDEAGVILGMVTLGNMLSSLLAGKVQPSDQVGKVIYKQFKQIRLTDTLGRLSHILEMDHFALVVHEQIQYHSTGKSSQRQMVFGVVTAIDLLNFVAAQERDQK
The experiment in a line: isothermal titration calorimetry, two independent types of sites model. It counts as binding. Put shortly: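 Purified human CBS in 20 mM Hepes pH 7.4 titrated with SAM by ITC. Without salt: 8 μM tetramer, 50 injections of 0.7 mM SAM spaced 150 s. With 200 mM NaCl: 20 μM tetramer, 19 injections of 1.06 mM SAM spaced 250 s. Isotherms fitted to a two independent types of sites model; salt titrations repeated in four independent experiments.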

For assay [2], the target named is T1, hCBS (human cystathionine β-synthase). The experiment in a line: radioisotope CBS activity assay with L-[U-14C]serine. It counts as biochemical.
Assay [3] deals with T2, Human cystathionine beta-synthase (human), P35520.
T2 chain: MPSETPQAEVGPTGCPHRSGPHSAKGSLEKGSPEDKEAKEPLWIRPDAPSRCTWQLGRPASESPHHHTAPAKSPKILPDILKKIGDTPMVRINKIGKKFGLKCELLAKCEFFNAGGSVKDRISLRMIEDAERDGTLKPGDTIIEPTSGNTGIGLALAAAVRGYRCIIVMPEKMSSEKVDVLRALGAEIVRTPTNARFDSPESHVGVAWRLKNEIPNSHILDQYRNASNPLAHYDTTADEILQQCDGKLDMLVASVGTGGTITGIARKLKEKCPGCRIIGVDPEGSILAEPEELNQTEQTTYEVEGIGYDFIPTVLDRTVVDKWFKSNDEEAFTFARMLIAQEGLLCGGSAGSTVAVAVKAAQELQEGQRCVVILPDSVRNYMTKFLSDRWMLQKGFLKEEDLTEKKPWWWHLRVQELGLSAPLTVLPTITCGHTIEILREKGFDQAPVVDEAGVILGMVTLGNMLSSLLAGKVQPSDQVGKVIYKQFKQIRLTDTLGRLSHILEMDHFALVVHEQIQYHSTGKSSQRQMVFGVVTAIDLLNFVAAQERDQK
The experiment in a line: dynamic light scattering. As to conditions: remark: other sources report otherwise.

In turn, `C[S+](CC[C@H](N)C(=O)O)C[C@H]1O[C@@H](n2cnc3c(N)ncnc32)[C@H](O)[C@@H]1O` (stereo partly drawn) [SAM] had a dissociation constant (Kd) in assay [1] of 13 nM. This molecule also had an EC50 in assay [2] of 3700 ± 200 nM.

B1: Human cystathionine beta-synthase, P35520 1-551 (enzyme)
chain: MPSETPQAEVGPTGCPHRSGPHSAKGSLEKGSPEDKEAKEPLWIRPDAPSRCTWQLGRPASESPHHHTAPAKSPKILPDILKKIGDTPMVRINKIGKKFGLKCELLAKCEFFNAGGSVKDRISLRMIEDAERDGTLKPGDTIIEPTSGNTGIGLALAAAVRGYRCIIVMPEKMSSEKVDVLRALGAEIVRTPTNARFDSPESHVGVAWRLKNEIPNSHILDQYRNASNPLAHYDTTADEILQQCDGKLDMLVASVGTGGTITGIARKLKEKCPGCRIIGVDPEGSILAEPEELNQTEQTTYEVEGIGYDFIPTVLDRTVVDKWFKSNDEEAFTFARMLIAQEGLLCGGSAGSTVAVAVKAAQELQEGQRCVVILPDSVRNYMTKFLSDRWMLQKGFLKEEDLTEKKPWWWHLRVQELGLSAPLTVLPTITCGHTIEILREKGFDQAPVVDEAGVILGMVTLGNMLSSLLAGKVQPSDQVGKVIYKQFKQIRLTDTLGRLSHILEMDHFALVVHEQIQYHSTGKSSQRQMVFGVVTAIDLLNFVAAQERDQK
For the molecule B1, in assay [3], the stoichiometry N is 4.

As usually defined, the Kd is the concentration at which binding is half-saturated. Low readings indicate tighter binding, high ones weaker binding. The EC50 is the concentration that produces a half-maximal response. Higher therefore signals a need for much substance. As usually defined, the stoichiometry N is a count of units in the complex or per binding partner.

The values above are taken from paper PMC4112162 (Biochimica et biophysica acta, 2014).
